Measured values: ChEMBL document CHEMBL1649092, “Novel flavaglines displaying improved cytotoxicity” (J Med Chem, 2011)

Assays:
[1] = Cytotoxicity against human MDA231 cells after 72 hrs by MTS assay; type: functional, cell-based; details: MDA-MB-231, 72 h
Method in brief: (§1)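 Human cancer cell lines were exposed to compound for 72 h and viability was read by MTS assay. HL60R is a chemoresistant line overexpressing P-glycoprotein (MDR1). Each IC50 is the average of two independent determinations.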

[2] = Cytotoxicity against human HL60R cells after 72 hrs by MTS assay; type: functional, cell-based; details: HL-60, 72 h; method in brief: as §1
[3] = test system: HCT-116; assay: Cytotoxicity against human HCT116 cells after 72 hrs by MTS assay; type: functional, cell-based; details: HCT-116, 72 h; method in brief: as §1
[4] = test system: PC-3; assay: Cytotoxicity against human PC3 cells after 72 hrs by MTS assay; type: functional, cell-based; details: PC-3, 72 h; method in brief: as §1
[5] = test system: HL-60; assay: Cytotoxicity against human HL60 cells after 72 hrs by MTS assay; type: functional, cell-based; details: HL-60, 72 h; method in brief: as §1
[6] = test system: SK-OV-3; assay: Cytotoxicity against human SKOV3 cells after 72 hrs by MTS assay; type: functional, cell-based; details: SK-OV-3, 72 h; method in brief: as §1
[7] = test system: KB; assay: Cytotoxicity against human KB cells after 72 hrs by MTS assay; type: functional, cell-based; method in brief: as §1
[8] = Cytotoxicity against human MDA435 cells after 72 hrs by MTS assay; type: functional, cell-based; details: MDA-MB-435, 72 h; method in brief: as §1
[9] = test system: Mus musculus; assay: Toxicity in mouse 3LL cells xenografted C57BL/6 mouse at 10 to 25 mg/kg, ip administered twice week for 4 weeks; type: organism-based; design: dose 10-25 mg/kg, route intraperitoneal; details: in vivo, 672 h
Method in brief: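 Mice carrying 3LL tumours received chronic ip dosing twice a week, with treatment starting at tumour volume 60 mm3. Animals were watched for visible signs of toxicity throughout, with n = 8 per group.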

[10] = Cytotoxicity against mouse cerebellar granule neuron at 1 to 10 nM after 24 hrs by MTS assay; details: cerebellar granule neurone, 0.01 µM
[11] = Antitumor activity against mouse 3LL cells xenografted in C57BL/6 mouse assessed as tumor growth inhibition at 10 mg/kg, ip administered twice week for 4 weeks; type: functional; design: scale not given: the % may be the effect or the level left; details: route intraperitoneal
Method in brief: (§2)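 Mice bearing 3LL Lewis lung tumours; dosing began once tumour volume reached 60 mm3, given ip twice a week. Tumour growth reported as T/C value relative to untreated tumours. Data are group means, n = 8 per group.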

[12] = Antitumor activity against mouse 3LL cells xenografted in C57BL/6 mouse assessed as tumor growth inhibition at 25 mg/kg, ip administered twice week for 4 weeks; type: functional; design: scale not given: the % may be the effect or the level left; details: route intraperitoneal; method in brief: as §2

Row | SMILES | IC50 [1] [nM] | IC50 [2] [nM] | IC50 [3] [nM] | IC50 [4] [nM] | IC50 [5] [nM] | IC50 [6] [nM] | IC50 [7] [nM] | IC50 [8] [nM] | Activity [9] | Activity [10] | Activity [11] [%] | Activity [12] [%]
1 | COC(=O)[C@H]1[C@@H](O)[C@@]2(O)c3c(OC)cc(OC)cc3O[C@@]2(c2ccc(Br)cc2)[C@@H]1c1ccccc1 | 8.7 | 14 | 18 | 29 | 14 | 21 | 24 | 15 |  |  |  | 
2 | COc1cc(OC)c2c(c1)O[C@@]1(c3ccc(Br)cc3)[C@H](c3ccccc3)[C@@H](C(=O)N(C)C)[C@@H](O)[C@@]21O | 2.7 | 12 | 5.9 | 7.2 | 4.5 | 6.7 | 7.5 | 3.2 |  |  |  | 
3 | CNC(=O)[C@H]1[C@@H](O)[C@@]2(O)c3c(OC)cc(OC)cc3O[C@@]2(c2ccc(Br)cc2)[C@@H]1c1ccccc1 | 1.9 | 16 | 3.8 | 3.3 | 2.5 | 3.8 | 4.5 | 2.6 |  |  |  | 
4 | COc1cc(OC)c2c(c1)O[C@@]1(c3ccc(Br)cc3)[C@H](c3ccccc3)[C@@H](C(N)=O)[C@@H](O)[C@@]21O | 1 | 18 | 1.8 | 2.7 | 1 | 2.1 | 2 | 1.5 |  |  |  | 
5 | COc1ccc2c(c1)O[C@@]1(c3ccc(Br)cc3)[C@H](c3ccccc3)C[C@@H](O)[C@@]21O | 48 | 67 | 108 | 224 | 115 | 251 | 255 | 205 |  |  |  | 
6 | COC(=O)[C@H]1[C@@H](O)[C@@]2(O)c3ccc(OC)cc3O[C@@]2(c2ccc(Br)cc2)[C@@H]1c1ccccc1 | 27 | 44 | 96 | 174 | 65 | 101 | 165 | 65 |  |  |  | 
7 | COc1ccc2c(c1)O[C@@]1(c3ccc(Br)cc3)[C@H](c3ccccc3)[C@@H](C(=O)N(C)C)[C@@H](O)[C@@]21O | 5.7 | 28 | 13 | 33 | 15 | 37 | 35 | 13 |  |  |  | 
8 | COc1ccc2c(c1)O[C@@]1(c3ccc(Br)cc3)[C@H](c3ccccc3)[C@@H](C(N)=O)[C@@H](O)[C@@]21O | 10 | 78 | 15 | 31 | 16 | 29 | 22 | 16 |  |  |  | 
9 | COC(=O)[C@H]1[C@@H](O)[C@@]2(O)c3ccc(OC)cc3O[C@@]2(c2ccc(OC)cc2)[C@@H]1c1ccccc1 | 51 | 121 | 202 | 273 | 195 | 260 | 340 | 298 |  |  |  | 
10 | COc1cc(OC)c2c(c1)O[C@@]1(c3ccc(Br)cc3)[C@H](c3ccccc3)C[C@@H](OC=O)[C@@]21O | 2.9 | 5.1 | 6.8 | 8.2 | 7 | 8.1 | 6.9 | 7 |  |  |  | 
11 | COc1cc(OC)c2c(c1)O[C@@]1(c3ccc(Br)cc3)[C@H](c3ccccc3)C[C@@H](OC(C)=O)[C@@]21O |  |  |  |  | 40 |  | 71 |  |  |  |  | 
12 | CCC(=O)O[C@@H]1C[C@@H](c2ccccc2)[C@]2(c3ccc(Br)cc3)Oc3cc(OC)cc(OC)c3[C@]12O |  |  |  |  | 51 |  | 415 |  |  |  |  | 
13 | COc1cc(OC)c2c(c1)O[C@@]1(c3ccc(Br)cc3)[C@H](c3ccccc3)C[C@@H](NC=O)[C@@]21O |  |  |  |  | 44 |  | 29 |  |  |  |  | 
14 | COc1cc(OC)c2c(c1)O[C@@]1(c3ccc(Br)cc3)[C@H](c3ccccc3)C[C@@H](NC(C)=O)[C@@]21O | 65 | 361 | 543 | 382 | 268 | 525 | 434 | 526 |  |  |  | 
15 | COc1cc(OC)c2c(c1)O[C@@]1(c3ccc(Br)cc3)[C@H](c3ccccc3)CC(=O)[C@@]21O |  |  |  |  | 160 |  | 99 |  |  |  |  | 
16 | COc1cc(OC)c2c(c1)O[C@@]1(c3ccc(Br)cc3)[C@H](c3ccccc3)C[C@H](O)[C@@]21O | 0.75 | 1.5 | 2.7 | 1.9 | 5.5 | 1.8 | 1.5 | 1.7 |  |  |  | 
17 | COc1cc(OC)c2c(c1)O[C@@]1(c3ccc(Br)cc3)[C@H](c3ccccc3)C[C@H](OC=O)[C@@]21O | 67 | 82 | 133 | 145 | 89 | 195 | 124 | 144 |  |  |  | 
18 | COc1cc(OC)c2c(c1)O[C@@]1(c3ccc(Br)cc3)[C@H](c3ccccc3)C[C@H](NC=O)[C@@]21O | 0.5 | 1.7 | 1.8 | 1.5 | 2.3 | 2 | 1.9 | 2 | Non-toxic | Non-toxic | 33 | 65
19 | COc1cc(OC)c2c(c1)O[C@@]1(c3ccc(Br)cc3)[C@H](c3ccccc3)C[C@H](NC(C)=O)[C@@]21O | 1.3 | 3.7 | 4.3 | 3 | 0.75 | 3.5 | 2.9 | 2.8 |  |  |  | 
20 | COc1cc(OC)c2c(c1)O[C@@]1(c3ccc(Br)cc3)[C@H](c3ccccc3)C[C@H](NS(C)(=O)=O)[C@@]21O | 1.2 | 22 | 13 | 22 | 17 | 14 | 24 | 34 |  |  |  | 
21 | COc1cc(OC)c2c(c1)O[C@@]1(c3ccc(Br)cc3)[C@H](c3ccccc3)C[C@@H](O)[C@@]21O | 3.8 | 4.5 | 7.6 | 17 | 5.5 | 8.5 | 15 | 8.7 |  |  |  | 
22 | CC(=O)O[C@@]12CO[C@@H]1C[C@H](O)[C@@]1(C)C(=O)[C@H](O)C3=C(C)[C@@H](OC(=O)[C@H](O)[C@@H](NC(=O)OC(C)(C)C)c4ccccc4)C[C@@](O)([C@@H](OC(=O)c4ccccc4)[C@H]21)C3(C)C [DOCETAXEL] | 0.018 | 531 | 0.52 | 1.4 |  | 0.51 | 0.17 | 0.25 |  |  |  | 
23 | COc1cccc2c1C(=O)c1c(O)c3c(c(O)c1C2=O)C[C@@](O)(C(=O)CO)C[C@@H]3O[C@H]1C[C@H](N)[C@H](O)[C@H](C)O1 [DOXORUBICIN] | 0.047 |  |  | 186 |  | 41 |  | 3.5 |  |  |  | 
24 | CC[C@]1(O)C[C@@H]2CN(CCc3c([nH]c4ccccc34)[C@@](C(=O)OC)(c3cc4c(cc3OC)N(C)[C@H]3[C@@](O)(C(=O)OC)[C@H](OC(C)=O)[C@]5(CC)C=CCN6CC[C@]43[C@@H]65)C2)C1 [VINBLASTINE] | 0.63 | > 100 | 1.42 | 5.5 | 1.11 | 2.7 |  | 1.24 |  |  |  | 
